This is an account of results in ChEMBL document CHEMBL1150426, “New C5-alkylated indolobenzazepinones acting as inhibitors of tubulin polymerization: cytotoxic and antitumor activities” (J Med Chem, 2008).

Active and inactive are the calls of the source. No cut-off for these calls is given here.

Test [1] is described as follows: Inhibition of sheep brain tubulin polymerization. Also noted: species or system Ovis aries. In a few lines:
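Sheep brain tubulin (about 2–3 mg/mL), purified by two assembly–disassembly cycles, in 0.1 M MES, 0.5 mM MgCl₂, 1 mM EGTA, 1 mM GTP, pH 6.6. Assembly followed by turbidity at 350 nm, 37 °C.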

Test [2] concerns K562. The test can be described thus: Cell cycle arrest in human K562 cells assessed as accumulation at G2/M phase at 0.05 uM after 24 hrs by flow cytometry. It counts as functional. In outline: (§1)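 Exponentially growing K562 cells exposed to compound or DMSO for 6, 16 or 24 h; cell-cycle phase distribution determined by flow cytometry; data representative of three independent experiments.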

Test [3] concerns K562. The test can be described thus: Cell cycle arrest in human K562 cells assessed as accumulation at G2/M phase at 1 uM after 6 hrs by flow cytometry. The format is functional. In a few lines: as §1
Test [4] relates to K562. The test can be described thus: Cell cycle arrest in human K562 cells assessed as accumulation at G0/G1 phase at 1 uM after 6 hrs by flow cytometry. It counts as functional. In a few lines:
as §1

In test [5] the test system is K562. The test can be described thus: Cell cycle arrest in human K562 cells assessed as accumulation at G0/G1 phase at 0.5 uM after 6 hrs by flow cytometry. It counts as functional. In a few lines:
as §1

Test [6] concerns K562. In words: Cell cycle arrest in human K562 cells assessed as accumulation at S phase at 1 uM after 6 hrs by flow cytometry. The format is functional. In a few lines: as §1
Test [7] has as its system K562. The test can be described thus: Cell cycle arrest in human K562 cells assessed as accumulation at G0/G1 phase at 0.05 uM after 16 hrs by flow cytometry. The format is functional. In a few lines:
as §1

Test [8] concerns K562. The test can be described thus: Cell cycle arrest in human K562 cells assessed as accumulation at G0/G1 phase at 1 uM after 16 hrs by flow cytometry. The format is functional. In outline: as §1
Test [9] concerns K562. The test can be described thus: Cell cycle arrest in human K562 cells assessed as accumulation at S phase at 0.05 uM after 24 hrs by flow cytometry. The format is functional. In a few lines:
as §1

In test [10] the test system is K562. In words: Cell cycle arrest in human K562 cells assessed as accumulation at S phase at 0.5 uM after 24 hrs by flow cytometry. It counts as functional. In outline: as §1
For test [11], the system named is MDA-MB-231. In words: Effect on cell morphology in human MDA-MB-231 cells assessed as change in cell size and shape at 0.050 uM after 24 hrs. The format is functional, cell-based. In a few lines:
(§2)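 MDA-MB231 cells on chamber slides treated 24 h at 50 nM, fixed in 3.7% formaldehyde, permeabilized with 0.1% Triton X-100. Stained for β-tubulin (Alexa 488 secondary), actin (Alexa 546 phalloidin) and nuclei (Hoechst 33342); imaged by fluorescence microscopy at 60× and 100×.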

Test [12] has as its system MDA-MB-231. The test can be described thus: Effect on cell morphology in human MDA-MB-231 cells assessed as change in cellular mass at 0.050 uM after 24 hrs. It counts as functional, cell-based. In outline: as §2
For test [13], the system named is MCF7. The test can be described thus: Antiproliferative activity against human MCF7 cells after 72 hrs. It counts as functional, cell-based. The following applies: MCF7, 72 h. In outline: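 Cells were seeded at 5 × 10³ per well and cultured for 24 h. Test compound in DMSO (under 0.1%) was then added for 72 h. Resazurin was added for 2 h, and fluorescence was read at ex 560 nm / em 590 nm. IC50 was taken as the concentration giving a 50% fall in fluorescence versus untreated cells. Runs were done in triplicate.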

The subject of test [14] is MCF7. The test can be described thus: Cell cycle arrest in human MCF7 cells assessed as accumulation at G2/M phase at 0.05 uM after 24 hrs by flow cytometry.

`CC[C@@H]1NC(=O)c2[nH]c3ccccc3c2-c2ccccc21`: the IC50 in [1] worked out at 1900 nM; in the test with MCF7 [13], 40 nM. Also, the Activity in the test with K562 [2] turned out to be 24.9%; in the test on K562 [3] it was 8.1%; with K562 [4], 0.2%; with K562 [5], 0.2%; with K562 [6] it was 91.1%; in the test with K562 [7], 1%. Besides, the Activity in the test with K562 [8] was determined as 2.4%; in the test on K562 [9], 49.1%; in the test with K562 [10] it was 53.4%; in the test with MCF7 [14] it was 65.6%. Besides, the outcome in the test with MDA-MB-231 [11] and with MDA-MB-231 [12] was Active.
